This is an account of results in paper PMC3021469 (Investigative radiology, 2010).

Data set [1] addresses human serum albumin (HSA) (Homo sapiens, UniProt P02768). Format: physicochemical. The following applies: albumin-bound; fit of variable temperature NMRD; (SD). An outline of the steps:
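Samples were 0.1 mM Gd complex with 0.67 mM HSA (4.5% w/v) in pH 7.4 HEPES-buffered saline, Gd by ICP-MS. 1H NMRD profiles were recorded on a field-cycling relaxometer at 5, 15, 25 and 35 °C over 0.01–50 MHz (0.0002–1.2 T), with 22 points per curve. Variable-temperature profiles were fitted using a Lipari-Szabo treatment.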

For data set [2] the following is noted: commercial extracellular fluid agent, on the order of; ref not given; cited from earlier work.

Sequence of human serum albumin (HSA) (P02768 25-609): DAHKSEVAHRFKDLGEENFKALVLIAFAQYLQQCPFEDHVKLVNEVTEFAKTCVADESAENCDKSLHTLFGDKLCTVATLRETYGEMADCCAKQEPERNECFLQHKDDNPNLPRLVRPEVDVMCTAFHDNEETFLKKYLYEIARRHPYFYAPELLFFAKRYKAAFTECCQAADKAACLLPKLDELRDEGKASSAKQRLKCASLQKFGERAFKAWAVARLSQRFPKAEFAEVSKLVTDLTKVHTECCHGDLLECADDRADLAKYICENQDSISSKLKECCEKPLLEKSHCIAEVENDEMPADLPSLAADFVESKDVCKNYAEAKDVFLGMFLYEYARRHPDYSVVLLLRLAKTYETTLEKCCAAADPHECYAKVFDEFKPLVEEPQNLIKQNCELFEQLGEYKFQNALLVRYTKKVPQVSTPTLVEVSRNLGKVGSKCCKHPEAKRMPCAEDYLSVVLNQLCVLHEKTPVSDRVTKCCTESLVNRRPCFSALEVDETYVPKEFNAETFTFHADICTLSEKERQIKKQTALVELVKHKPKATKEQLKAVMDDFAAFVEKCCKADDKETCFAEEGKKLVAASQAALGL

Regarding Gd1b, in data set [1], the “F^2 (Lipari-Szabo order parameter)” value is on record as 0.46 (0.01), the “ΔH^‡ (activation energy for water exchange)” value is 42.3 (4.2) kJ/mol, the “Δ^2 (transient zero field splitting parameter)” value is given as 3.39 (0.12) 10^18 s^-2 and the “τv (correlation time of transient ZFS modulation)” value is 22 (3) ps.

In the case of `O=C([O-])CN(CCN(CC(=O)[O-])CC(=O)O)CCN(CC(=O)[O-])CC(=O)O.[Gd+3]` [Gd-DTPA], the “relaxivity r1” value in data set [2] was about 4 mM⁻¹ s⁻¹.
